# An excerpt weighted towards active compounds, which were near 2.8% of everything screened.
# NPY Y2 blocker: blocks the human neuropeptide Y Y2 receptor; P49146; NPY-Y2 expressing cells, antagonist mode; inhibition, % at 2.7 µM; actives 0.99% (n = 140,000); AID 793; in the data active means inhibition above about 17%;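 further: 0% = vehicle with agonist challenge and 100% = reference antagonist with challenge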
# Target sequence (P49146 whole entry, looked up): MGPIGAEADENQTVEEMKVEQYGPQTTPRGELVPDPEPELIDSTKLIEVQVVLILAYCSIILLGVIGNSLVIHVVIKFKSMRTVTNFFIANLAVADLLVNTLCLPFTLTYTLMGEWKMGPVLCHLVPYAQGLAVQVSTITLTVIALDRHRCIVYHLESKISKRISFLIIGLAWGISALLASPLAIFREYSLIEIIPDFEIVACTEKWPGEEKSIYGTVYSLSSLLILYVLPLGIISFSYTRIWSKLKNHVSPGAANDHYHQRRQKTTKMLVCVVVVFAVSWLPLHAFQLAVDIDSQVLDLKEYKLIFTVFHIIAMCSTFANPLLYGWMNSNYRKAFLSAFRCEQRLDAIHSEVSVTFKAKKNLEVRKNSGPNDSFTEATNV
# EP2 modulator: modulates human prostaglandin E2 receptor EP2 signaling; P43116; actives 0.83% (n = 260,000); induction, % at 25 µM; EP2-expressing cells, cAMP HTRF FRET, PGE2 co-stimulation;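 active means compounds whose cAMP rise, as percent of the full-agonist control response, exceeds 60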;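 further: rat C6 glioma line stably carrying human EP2 under a CMV promoter; the protocol text gives 20 µM as final concentration; 100% = response of wells given 1 µM PGE2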
# NPY1 pot ag: potentiates or activates human NPY-Y1 receptor; P25929; NPY-Y1 expressing cells, potentiator/agonist activation; activation, % at 3.6 µM; actives 0.37% (n = 220,000); in the data active means activation above about 33%, passing the limit was not always enough;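 further: cells stimulated with NPY at EC10 then isoproterenol at EC100; 0% = low agonist plus stimulus and 100% = saturating agonist plus stimulus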
# NPY-Y1 antag: blocks the human neuropeptide Y Y1 receptor. P25929. HEK293-CNG Y1 cells, membrane potential fluorescence; NPY at EC95, then isoproterenol. inhibition, % at 3.6 µM. actives 1% (n = 200,000);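 active means inhibition above the campaign mean inhibition of all tested compounds plus 3 SD, cut at about 20% in these data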;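 further: 0% = DMSO wells given NPY plus isoproterenol and 100% = isoproterenol alone without NPY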
#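 Material: HEK293 cells co-expressing NPY Y1 receptor and cyclic-nucleotide gated channel. Timing: compound incubation 1 h at room temperature, readout 45 min post-stimulation. Signal: fluorescence, membrane potential probe.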
# NPY2 pot ag: human NPY-Y2 potentiation or agonism, primary screen; P49146; actives 0.45% (n = 220,000); cells expressing NPY-Y2, potentiator/agonist read-out; activation, % at 3.6 µM; AID 1359; in the data active means activation above about 27%;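 further: cells stimulated with NPY near EC25 plus isoproterenol at EC100; 0% = vehicle plus submaximal agonist and 100% = vehicle plus saturating agonist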
# PGE2 EP2 inh: inhibitors of human EP2 prostaglandin E2 receptor. P43116. C6 glioma cells expressing human EP2, cAMP TR-FRET; cells stimulated with saturating PGE2. inhibition, % at 25 µM. actives 0.52% (n = 260,000). AID 1422;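 active means percent inhibition above 40 after rounding to a whole number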;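 further: rat C6 glioma host cells with rolipram phosphodiesterase inhibitor present; the protocol text gives 20 µM as final concentration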
# NPY1 antag conf: human NPY-Y1 antagonism, confirmation | shares compounds with NPY-Y1 antag | HEK293-CNG NPY-Y1, membrane potential fluorescence, cAMP; NPY challenge against isoproterenol-raised cAMP | inhibition, % at 3.6 µM | actives 21% (n = 1,200) | AID 1254; in the data active means inhibition above about 20%;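 further: 0% = vehicle with agonist plus stimulus and 100% = stimulus alone without agonist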
# NPY-Y2 antag ct: human NPY-Y2 antagonism in NPY-Y1 counter-screen; shares compounds with NPY-Y1 antag; HEK293 NPY-Y2 CNG membrane potential fluorescence; cells given NPY, then isoproterenol; inhibition, % at 3.6 µM; actives 28% (n = 1,200); in the data active means inhibition above about 17%;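 further: 0% = DMSO with agonist challenge and 100% = reference antagonist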
# NPY-Y1 pot conf: confirmation of human NPY-Y1 receptor potentiators or agonists | actives 20% (n = 280) | activation, % at 3.6 µM | AID 1546 | cell-based NPY-Y1 potentiator/agonist assay | shares compounds with NPY1 pot ag;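 further: cells challenged with NPY at its EC10 plus isoproterenol stimulus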
# NPY-Y2 counter: NPY-Y2 potentiation or agonism as NPY-Y1 counter-screen; HEK293-CNG cells, membrane-potential fluorescence (FLIPR), 1536-well; activation, % at 3.6 µM; actives 20% (n = 280); AID 1649; shares compounds with NPY1 pot ag; in the data active means activation above about 33%
# NPY-Y1 ag: human NPY-Y1 agonism as potentiator counter-screen. shares compounds with NPY1 pot ag. HEK293 Y1-CNGC, membrane potential fluorescence, agonist mode. activation, % at 3.6 µM. actives 50% (n = 280). AID 1697;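 active means percent activation above the mean of DMSO-only control wells plus 3 SD of those wells, cut at about 18% in these data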;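 further: cells challenged with isoproterenol plus Ro 20-1724 with no NPY in test wells; Y1 agonism lowers isoproterenol-driven cAMP and reduces probe fluorescence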
# NPY-Y2 agonist: counter-screen for NPY-Y1 potentiators or agonists: agonists of NPY-Y2. activation, % at 3.6 µM. shares compounds with NPY1 pot ag. actives 67% (n = 280). HEK293 Y2-CNGC, membrane potential fluorescence, agonist mode;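 active means activation above the solvent-only control wells' mean plus 3 SD, cut at about 11% in these data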;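 further: 0% = DMSO with isoproterenol and 100% = 40 nM NPY maximal response; agonism lowers cAMP so well fluorescence drops in active wells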
# CNGC counter: counter-screen for NPY-Y1 potentiators or agonists: CNG channel inhibitors; shares compounds with NPY1 pot ag; HEK293-CNG parental, isoproterenol cAMP, membrane potential fluorescence; inhibition, % at 3.6 µM; actives 42% (n = 280);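 active means inhibition above the mean of stimulated solvent-only control wells plus 3 SD, cut at about 22% in these data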;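 further: 0% = isoproterenol-stimulated DMSO wells and 100% = unstimulated DMSO wells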
# NPY-Y2 confirm: confirmation of human NPY-Y2 receptor potentiators or agonists; shares compounds with NPY2 pot ag; cell-based NPY-Y2 potentiator/agonist assay; activation, % at 3.6 µM; actives 20% (n = 450); AID 1539; in the data active means activation above about 33%
# NPY-Y1 counter: counter-screen for NPY-Y2 potentiators or agonists: NPY-Y1 potentiators or agonists; shares compounds with NPY2 pot ag; Y1 HEK293-CNG cells, membrane potential fluorescence; activation, % at 3.6 µM; actives 20% (n = 450); AID 1651;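 further: cells stimulated with submaximal NPY then isoproterenol with phosphodiesterase inhibitor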
# NPY-Y1 agonist 2: activates human NPY-Y1, counter-screen for NPY-Y2 potentiators | shares compounds with NPY2 pot ag | HEK293 Y1-CNGC, membrane potential fluorescence, agonism | activation, % at 3.6 µM | actives 37% (n = 450) | AID 1702;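 active means activation above the mean of DMSO-only control wells plus 3 SD, cut at about 18% in these data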;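 further: cells stimulated with 1 µM isoproterenol plus the PDE inhibitor Ro 20-1724; 0% = isoproterenol with DMSO and no NPY and 100% = 40 nM NPY; Y1 agonists lower the membrane potential dye signal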
# CNGC inhibitor: blocks CNG channel activity, counter-screen for NPY-Y2 potentiators. shares compounds with NPY2 pot ag. HEK293-CNG parental, isoproterenol cAMP, membrane potential fluorescence. inhibition, % at 3.6 µM. actives 32% (n = 450);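 active means inhibition above the control-well mean plus 3 SD of those wells, cut at about 22% in these data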;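 further: 0% = DMSO with isoproterenol and 100% = DMSO without isoproterenol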
# NPY-Y2 ag 2: NPY-Y2 agonism, counter-screen for Y2 potentiators. actives 56% (n = 450). HEK293 Y2/CNGC cells, membrane potential fluorescence, agonist mode. activation, % at 3.6 µM. shares compounds with NPY2 pot ag;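 active means activation above the mean of solvent-only control wells plus 3 SD, cut at about 10% in these data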;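 further: cells stimulated by isoproterenol with no NPY added so direct agonism is tested; 0% = DMSO with isoproterenol alone and 100% = NPY at EC100 plus isoproterenol; agonism lowers probe fluorescence through less cAMP and CNG channel opening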
# * = called active by the depositor; · = no result shown. Unless noted, no stated cut-off is given here; in the data, active means activation above about 45%; inactive means the rest.
SMILES,NPY Y2 blocker,EP2 modulator,NPY1 pot ag,NPY-Y1 antag,NPY2 pot ag,PGE2 EP2 inh,NPY-Y2 confirm,NPY-Y1 counter,NPY-Y1 agonist 2,CNGC inhibitor,NPY-Y2 ag 2,others
CN1CCC2(CC1)C(C#N)=C(N)NC(S)=C2C#N,1,-2,6,-1,0,8,·,·,·,·,·,
C=CCn1cc(CN2C3CCC2CC(O)(c2cccc(F)c2)C3)c(C)n1 (stereo unspecified),·,-69,·,·,·,6,·,·,·,·,·,
CC(CCc1ccccc1)NCCC#N (stereo unspecified),·,6,56*,·,27,9,·,·,·,·,·,NPY-Y1 pot conf=9;NPY-Y2 counter=9;NPY-Y1 ag=8;NPY-Y2 agonist=2;CNGC counter=-4
Cc1cc(C)n(-c2ccc(NN=C(C#N)C#N)cc2)n1,·,-28,41,·,42*,16,9,1,-1,5,4,
CC(c1cccc(F)c1)n1cc(C(=O)NC2CCCC2)nn1 (stereo unspecified),·,-11,·,·,·,8,·,·,·,·,·,
Fc1cc(F)c2c(c1)C1C=CCC1C(c1cccnc1)N2 (stereo unspecified),·,14,·,·,·,7,·,·,·,·,·,
O=P(Nc1ccccc1)(Nc1ccccc1)Oc1ccc(Cl)cc1,1,-20,41*,-2,14,·,·,·,·,·,·,NPY-Y1 pot conf=33;NPY-Y2 counter=20;NPY-Y1 ag=23*;NPY-Y2 agonist=22*;CNGC counter=44*
CN(CCN1CCCCC1)C(=O)Cc1csc(-c2ccccc2F)n1,·,-46,·,·,·,3,·,·,·,·,·,
C/C1=C\[C@@H](C)C/C=C/[C@H]2[C@@H]3O[C@]3(C)[C@@H](C)[C@H]3[C@H](Cc4c[nH]c5ccccc45)NC(=O)[C@]32C(=O)/C=C/C(=O)[C@@H]1O,·,-32,11,40*,39*,24,5,5,-1,5,17*,NPY1 antag conf=35*;NPY-Y2 antag ct=7
CC(C)(C)c1cc([N+](=O)[O-])cc(C(C)(C)C)c1O,·,-12,-1,7,45*,7,-8,-48,-34,-25,-7,
